Active and inactive are the calls of the source.
Experiments:
K562 = assay: Cytotoxicity against human K562 cells assessed as cell growth at 1 x 10^-5 M; type: functional, cell-based
How it was run: (§1)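 Run by the NCI Developmental Therapeutics Program (DTP) as its one-dose screen across the 60 human tumour cell line panel.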

SK-MEL-5 = assay: Cytotoxicity against human SK-MEL-5 cells assessed as cell growth at 1 x 10^-5 M; type: functional, cell-based; how it was run: as §1
BT-549 = assay: Cytotoxicity against human BT549 cells assessed as cell growth at 1 x 10^-5 M; type: functional, cell-based; how it was run: as §1
HOP-92 = assay: Cytotoxicity against human HOP92 cells assessed as cell growth at 1 x 10^-5 M; type: functional, cell-based; how it was run: as §1
NCI-H226 = assay: Cytotoxicity against human NCI-H226 cells assessed as cell growth at 1 x 10^-5 M; type: functional, cell-based; how it was run: as §1
Escherichia coli [1] = assay: Effect on Copper-mediated Escherichia coli pBR322 DNA cleavage at 100 uM by gel-electrophoresis analysis
A549 = assay: Cytotoxicity against human A549 cells assessed as cell growth at 1 x 10^-5 M; type: functional, cell-based; how it was run: as §1
OVCAR-8 = assay: Cytotoxicity against human OVCAR8 cells assessed as cell growth at 1 x 10^-5 M; type: functional, cell-based; how it was run: as §1
CCRF-CEM = assay: Cytotoxicity against human CCRF-CEM cells assessed as cell growth at 1 x 10^-5 M; type: functional, cell-based; how it was run: as §1
OVCAR-5 = assay: Cytotoxicity against human OVCAR5 cells assessed as cell growth at 1 x 10^-5 M; type: functional, cell-based; how it was run: as §1
NCI-H522 = assay: Cytotoxicity against human NCI-H522 cells assessed as cell growth at 1 x 10^-5 M; type: functional, cell-based; how it was run: as §1
KM12 = assay: Cytotoxicity against human KM12 cells assessed as cell growth at 1 x 10^-5 M; type: functional, cell-based; how it was run: as §1
DU-145 = assay: Cytotoxicity against human DU145 cells assessed as cell growth at 1 x 10^-5 M; type: functional, cell-based; how it was run: as §1
UO-31 = assay: Cytotoxicity against human UO31 cells assessed as cell growth at 1 x 10^-5 M; type: functional, cell-based
How it was run: (§2)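 Tested by the NCI Developmental Therapeutics Program in its one-dose screen across the 60 human tumour cell line panel.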

Escherichia coli [2] = assay: Effect on photodynamic inactivation in Escherichia coli pUC19 DNA assessed as photo-mediated DNA cleavage at 10 to 100 uM by ethidium bromide gel-electrophoresis analysis
SR = assay: Cytotoxicity against human SR cells assessed as cell growth at 1 x 10^-5 M; type: functional, cell-based; how it was run: as §1
HCT-116 = assay: Cytotoxicity against human HCT116 cells assessed as cell growth at 1 x 10^-5 M; type: functional, cell-based; how it was run: as §1
A498 = assay: Cytotoxicity against human A498 cells assessed as cell growth at 1 x 10^-5 M; type: functional, cell-based; how it was run: as §1
Hs-578T = assay: Cytotoxicity against human Hs578T cells assessed as cell growth at 1 x 10^-5 M; type: functional, cell-based; how it was run: as §1
SNB-75 = assay: Cytotoxicity against human SNB75 cells assessed as cell growth at 1 x 10^-5 M; type: functional, cell-based; how it was run: as §1
IGROV-1 = assay: Cytotoxicity against human IGROV1 cells assessed as cell growth at 1 x 10^-5 M; type: functional, cell-based; how it was run: as §1
786-0 = assay: Cytotoxicity against human 786-0 cells assessed as cell growth at 1 x 10^-5 M; type: functional, cell-based; how it was run: as §1
SK-MEL-28 = assay: Cytotoxicity against human SK-MEL-28 cells assessed as cell growth at 1 x 10^-5 M; type: functional, cell-based; how it was run: as §1
SF-295 = assay: Cytotoxicity against human SF295 cells assessed as cell growth at 1 x 10^-5 M; type: functional, cell-based; how it was run: as §1
SN12C = assay: Cytotoxicity against human SN12C cells assessed as cell growth at 1 x 10^-5 M; type: functional, cell-based; how it was run: as §1
SW-620 = assay: Cytotoxicity against human SW620 cells assessed as cell growth at 1 x 10^-5 M; type: functional, cell-based; how it was run: as §2
MDA-MB-468 = assay: Cytotoxicity against human MDA-MB-468 cells assessed as cell growth at 1 x 10^-5 M; type: functional, cell-based; how it was run: as §1
SNB-19 = assay: Cytotoxicity against human SNB19 cells assessed as cell growth at 1 x 10^-5 M; type: functional, cell-based; how it was run: as §1
Escherichia coli [3] = assay: Effect on Copper-mediated Escherichia coli pUC19 DNA cleavage at 100 uM by gel-electrophoresis analysis
MDA-MB-435 = assay: Cytotoxicity against human MDA-MB-435 cells assessed as cell growth at 1 x 10^-5 M; type: functional, cell-based; how it was run: as §1
NCI-H322M = assay: Cytotoxicity against human NCI-H322M cells assessed as cell growth at 1 x 10^-5 M; type: functional, cell-based; how it was run: as §1
NCI/ADR-RES = assay: Cytotoxicity against human NCI-ADR-RES cells assessed as cell growth at 1 x 10^-5 M; type: functional, cell-based; how it was run: as §1
UACC-257 = assay: Cytotoxicity against human UACC257 cells assessed as cell growth at 1 x 10^-5 M; type: functional, cell-based; how it was run: as §2
Malme-3M = assay: Cytotoxicity against human MALME-3M cells assessed as cell growth at 1 x 10^-5 M; type: functional, cell-based; how it was run: as §1
CAKI-1 = assay: Cytotoxicity against human Caki1 cells assessed as cell growth at 1 x 10^-5 M; type: functional, cell-based; how it was run: as §1
RXF 393 = assay: Cytotoxicity against human RXF393 cells assessed as cell growth at 1 x 10^-5 M; type: functional, cell-based; how it was run: as §1
HOP-62 = assay: Cytotoxicity against human HOP62 cells assessed as cell growth at 1 x 10^-5 M; type: functional, cell-based; how it was run: as §1
SK-OV-3 = assay: Cytotoxicity against human SKOV3 cells assessed as cell growth at 1 x 10^-5 M; type: functional, cell-based; how it was run: as §1
M14 = assay: Cytotoxicity against human M14 cells assessed as cell growth at 1 x 10^-5 M; type: functional, cell-based; how it was run: as §1
UACC-62 = assay: Cytotoxicity against human UACC62 cells assessed as cell growth at 1 x 10^-5 M; type: functional, cell-based; how it was run: as §2
OVCAR-3 = assay: Cytotoxicity against human OVCAR3 cells assessed as cell growth at 1 x 10^-5 M; type: functional, cell-based; how it was run: as §1
TK-10 = assay: Cytotoxicity against human TK10 cells assessed as cell growth at 1 x 10^-5 M; type: functional, cell-based; how it was run: as §2
SF-539 = assay: Cytotoxicity against human SF539 cells assessed as cell growth at 1 x 10^-5 M; type: functional, cell-based; how it was run: as §1
HT-29 = assay: Cytotoxicity against human HT-29 cells assessed as cell growth at 1 x 10^-5 M; type: functional, cell-based; how it was run: as §1
NCI-H23 = assay: Cytotoxicity against human NCI-H23 cells assessed as cell growth at 1 x 10^-5 M; type: functional, cell-based; how it was run: as §1
SF-268 = assay: Cytotoxicity against human SF268 cells assessed as cell growth at 1 x 10^-5 M; type: functional, cell-based; how it was run: as §1
U-251 = assay: Cytotoxicity against human U251 cells assessed as cell growth at 1 x 10^-5 M; type: functional, cell-based; how it was run: as §2
PC-3 = assay: Cytotoxicity against human PC3 cells assessed as cell growth at 1 x 10^-5 M; type: functional, cell-based; how it was run: as §1
SK-MEL-2 = assay: Cytotoxicity against human SK-MEL-2 cells assessed as cell growth at 1 x 10^-5 M; type: functional, cell-based; how it was run: as §1
COLO 205 = assay: Cytotoxicity against human COLO205 cells assessed as cell growth at 1 x 10^-5 M; type: functional, cell-based; how it was run: as §1
MOLT-4 = assay: Cytotoxicity against human MOLT4 cells assessed as cell growth at 1 x 10^-5 M; type: functional, cell-based; how it was run: as §1
MCF7 = assay: Cytotoxicity against human MCF7 cells assessed as cell growth at 1 x 10^-5 M; type: functional, cell-based; how it was run: as §1
LOX IMVI = assay: Cytotoxicity against human LOXIMVI cells assessed as cell growth at 1 x 10^-5 M; type: functional, cell-based; how it was run: as §1
MDA-MB-231 = assay: Cytotoxicity against human MDA-MB-231 cells assessed as cell growth at 1 x 10^-5 M; type: functional, cell-based; how it was run: as §1
HL-60(TB) = assay: Cytotoxicity against human HL-60(TB) cells assessed as cell growth at 1 x 10^-5 M; type: functional, cell-based
How it was run: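 Run by the NCI Developmental Therapeutics Program (DTP) within its 60 human tumour cell line one-dose screen.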

NCI-H460 = assay: Cytotoxicity against human NCI-H460 cells assessed as cell growth at 1 x 10^-5 M; type: functional, cell-based; how it was run: as §1
OVCAR-4 = assay: Cytotoxicity against human OVCAR4 cells assessed as cell growth at 1 x 10^-5 M; type: functional, cell-based; how it was run: as §1
T47D = assay: Cytotoxicity against human T47D cells assessed as cell growth at 1 x 10^-5 M; type: functional, cell-based; how it was run: as §2
ACHN = assay: Cytotoxicity against human ACHN cells assessed as cell growth at 1 x 10^-5 M; type: functional, cell-based; how it was run: as §1
HCC 2998 = assay: Cytotoxicity against human HCC2998 cells assessed as cell growth at 1 x 10^-5 M; type: functional, cell-based; how it was run: as §1
HCT-15 = assay: Cytotoxicity against human HCT15 cells assessed as cell growth at 1 x 10^-5 M; type: functional, cell-based; how it was run: as §1

CCCCCCCCC(=O)Nc1ccc(C[C@H]2C(=O)OC3c4cc(C)cc(O)c4C4=C(C(=O)c5c(O[C@H]6C[C@@H](O)[C@@H](O)[C@H](C)O6)cccc5C4=O)N32)cc1 (some centres undefined)
inactive: growth inhibition (GI) (K562) | growth inhibition (GI) (SK-MEL-5) | growth inhibition (GI) (BT-549) | growth inhibition (GI) (HOP-92) | growth inhibition (GI) (NCI-H226) | Activity (Escherichia coli [1]) | growth inhibition (GI) (A549) | growth inhibition (GI) (OVCAR-8) | growth inhibition (GI) (CCRF-CEM) | growth inhibition (GI) (OVCAR-5) | growth inhibition (GI) (NCI-H522) | growth inhibition (GI) (KM12) | growth inhibition (GI) (DU-145) | growth inhibition (GI) (UO-31) | Activity (Escherichia coli [2]) | growth inhibition (GI) (SR) | growth inhibition (GI) (HCT-116) | growth inhibition (GI) (A498) | growth inhibition (GI) (Hs-578T) | growth inhibition (GI) (SNB-75) | growth inhibition (GI) (IGROV-1) | growth inhibition (GI) (786-0) | growth inhibition (GI) (SK-MEL-28) | growth inhibition (GI) (SF-295) | growth inhibition (GI) (SN12C) | growth inhibition (GI) (SW-620) | growth inhibition (GI) (MDA-MB-468) | growth inhibition (GI) (SNB-19) | Activity (Escherichia coli [3]) | growth inhibition (GI) (MDA-MB-435) | growth inhibition (GI) (NCI-H322M) | growth inhibition (GI) (NCI/ADR-RES) | growth inhibition (GI) (UACC-257) | growth inhibition (GI) (Malme-3M) | growth inhibition (GI) (CAKI-1) | growth inhibition (GI) (RXF 393) | growth inhibition (GI) (HOP-62) | growth inhibition (GI) (SK-OV-3) | growth inhibition (GI) (M14) | growth inhibition (GI) (UACC-62) | growth inhibition (GI) (OVCAR-3) | growth inhibition (GI) (TK-10) | growth inhibition (GI) (SF-539) | growth inhibition (GI) (HT-29) | growth inhibition (GI) (NCI-H23) | growth inhibition (GI) (SF-268) | growth inhibition (GI) (U-251) | growth inhibition (GI) (PC-3) | growth inhibition (GI) (SK-MEL-2) | growth inhibition (GI) (COLO 205) | growth inhibition (GI) (MOLT-4) | growth inhibition (GI) (MCF7) | growth inhibition (GI) (LOX IMVI) | growth inhibition (GI) (MDA-MB-231) | growth inhibition (GI) (HL-60(TB)) | growth inhibition (GI) (NCI-H460) | growth inhibition (GI) (OVCAR-4) | growth inhibition (GI) (T47D) | growth inhibition (GI) (ACHN) | growth inhibition (GI) (HCC 2998) | growth inhibition (GI) (HCT-15)

Cc1cc(O)c2c(c1)C1OC(=O)[C@H](Cc3ccc(NC(=O)COc4ccc5ccccc5c4)cc3)N1C1=C2C(=O)c2cccc(O[C@H]3C[C@@H](O)[C@@H](O)[C@H](C)O3)c2C1=O (some centres undefined)
inactive: Activity (Escherichia coli [1]) | Activity (Escherichia coli [2]) | Activity (Escherichia coli [3])

Source: ChEMBL document CHEMBL3585335, “Isolation and Synthetic Diversification of Jadomycin 4-Amino-l-phenylalanine” (J Nat Prod, 2015)
